What all share (conditions): Homo sapiens
Compound in data set [1]: O=C(Nc1ncnc2c1ncn2CP(=O)(O)O)c1cccc(-c2ccccc2)c1
Briefly: Competitive inhibition of recombinant cN-II (unknown origin) using varying level of IMP as substrate assessed as substrate Kcat by HPLC method based Lineweaver-Burk plot analysis. In short, it runs like this:
(§1)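 Enzyme, alone or with compound, was mixed with IMP (0.2 to 3 mM) under stirring at 37 °C in imidazole pH 6.5/NaCl/MgCl2 buffer. Samples were taken every 7 s and quenched with 10% perchloric acid. IMP and inosine were quantified by SAX HPLC in 10 mM ammonium phosphate pH 5.5. Data were fitted to competitive, non-competitive, uncompetitive or mixed inhibition equations.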

Compound in data set [2]: O=C(Nc1ncnc2c1ncn2CP(=O)(O)O)c1cccc(-c2ccccc2)c1
The experiment in a line: Competitive inhibition of recombinant cN-II (unknown origin) using varying level of IMP as substrate assessed as substrate Km by HPLC method based Lineweaver-Burk plot analysis. In short, it runs like this: as §1

Compound in data set [3]: O=C(Nc1ncnc2c1ncn2CP(=O)(O)O)c1cccc(-c2ccccc2)c1
Briefly: Noncompetitive inhibition of recombinant cN-II (unknown origin) assessed as substrate Kcat using varying level of IMP as substrate by HPLC method based Lineweaver-Burk plot analysis. In short, it runs like this:
as §1

Compound in data set [4]: O=C(Nc1ncnc2c1ncn2CP(=O)(O)O)c1cccc(-c2ccccc2)c1
Briefly: Noncompetitive inhibition of recombinant cN-II (unknown origin) assessed as substrate Km using varying level of IMP as substrate by HPLC method based Lineweaver-Burk plot analysis. In short, it runs like this: as §1

Compound in data set [5]: O=C(Nc1ncnc2c1ncn2CP(=O)(O)O)c1cccc(-c2ccccc2)c1
The experiment in a line: Uncompetitive inhibition of recombinant cN-II (unknown origin) assessed as substrate Kcat using varying level of IMP as substrate by HPLC method based Lineweaver-Burk plot analysis. In short, it runs like this: as §1

Compound in data set [6]: O=C(Nc1ncnc2c1ncn2CP(=O)(O)O)c1cccc(-c2ccccc2)c1
Briefly: Uncompetitive inhibition of recombinant cN-II (unknown origin) assessed as substrate Km using varying level of IMP as substrate by HPLC method based Lineweaver-Burk plot analysis. In short, it runs like this:
as §1

Compound in data set [7]: O=C(Nc1ncnc2c1ncn2CP(=O)(O)O)c1cccc(-c2ccccc2)c1
Briefly: Mixed type inhibition of recombinant cN-II (unknown origin) assessed as substrate Kcat using varying level of IMP as substrate by HPLC method based Lineweaver-Burk plot analysis. In short, it runs like this:
as §1

Compound in data set [8]: O=C(Nc1ncnc2c1ncn2CP(=O)(O)O)c1cccc(-c2ccccc2)c1
Briefly: Mixed type inhibition of recombinant cN-II (unknown origin) assessed as substrate Km using varying level of IMP as substrate by HPLC method based Lineweaver-Burk plot analysis. In short, it runs like this:
as §1

B1: 5'-nucleotidase (Homo sapiens), P21589 (protein)
chain: MCPRAARAPATLLLALGAVLWPAAGAWELTILHTNDVHSRLEQTSEDSSKCVNASRCMGGVARLFTKVQQIRRAEPNVLLLDAGDQYQGTIWFTVYKGAEVAHFMNALRYDAMALGNHEFDNGVEGLIEPLLKEAKFPILSANIKAKGPLASQISGLYLPYKVLPVGDEVVGIVGYTSKETPFLSNPGTNLVFEDEITALQPEVDKLKTLNVNKIIALGHSGFEMDKLIAQKVRGVDVVVGGHSNTFLYTGNPPSKEVPAGKYPFIVTSDDGRKVPVVQAYAFGKYLGYLKIEFDERGNVISSHGNPILLNSSIPEDPSIKADINKWRIKLDNYSTQELGKTIVYLDGSSQSCRFRECNMGNLICDAMINNNLRHTDEMFWNHVSMCILNGGGIRSPIDERNNGTITWENLAAVLPFGGTFDLVQLKGSTLKKAFEHSVHRYGQSTGEFLQVGGIHVVYDLSRKPGDRVVKLDVLCTKCRVPSYDPLKMDEVYKVILPNFLANGGDGFQMIKDELLRHDSGDQDINVVSTYISKMKVIYPAVEGRIKFSTGSHCHGSFSLIFLSLWAVIFVLYQ
Turning to B1, the kcat in data set [1] stood at 49.9 s⁻¹; in data set [3] it was 53.1 s⁻¹; in data set [5] it was 54.1 s⁻¹; in data set [7] it was 49.9 s⁻¹. Moreover, the Km was 1070 µM in data set [2], 1260 µM in data set [4], 1360 µM in data set [6] and 1070 µM in data set [8].

For the origin of these results see ChEMBL document CHEMBL4387703, “Lead optimization and biological evaluation of fragment-based cN-II inhibitors” (Eur J Med Chem, 2019).
